Publication PMC7923394 (Nature chemical biology, 2020)
Where no end group is shown, it is not given here. The star is where a group is joined. αGalNAc = CC(=O)N[C@@H]1[C@@H](O)[C@@H](O)[C@@H](CO)O[C@@H]1*

Tests used:
Test in all cases: Enzyme kinetics, UDP-[3H]-GalNAc transfer to
Assay type in all cases: biochemical
human GalNAc-T12 = details: peptide as acceptor substrate; Supplementary Fig. 16a
In short: (§1)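 Radiochemical transfer assay with 0.02–0.03 µM purified enzyme, 0.02–0.7 mM acceptor and 0.2 mM UDP-[3H]-GalNAc in 100 mM sodium cacodylate pH 6.5, 1 mM β-mercaptoethanol and 10 mM MnCl2 at 37 °C. T6 and T12 were HEK293F-expressed and His-Trap purified. Reactions were EDTA-quenched and product separated by Sephadex G10. Initial rates (<30% donor used) were normalised to a fresh-enzyme reference glycopeptide. Runs used 5–7 concentrations, 2–5 repeats, and Michaelis–Menten (± substrate-inhibition) fits.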

human GalNAc-T4 = details: peptide as acceptor substrate; Supplementary Fig. 16a
human GalNAc-T6 = molecular target: T1, human GalNAc-T6 (Homo sapiens, UniProt Q8NCL4); details: peptide as acceptor substrate
T1 sequence (Q8NCL4 1-622): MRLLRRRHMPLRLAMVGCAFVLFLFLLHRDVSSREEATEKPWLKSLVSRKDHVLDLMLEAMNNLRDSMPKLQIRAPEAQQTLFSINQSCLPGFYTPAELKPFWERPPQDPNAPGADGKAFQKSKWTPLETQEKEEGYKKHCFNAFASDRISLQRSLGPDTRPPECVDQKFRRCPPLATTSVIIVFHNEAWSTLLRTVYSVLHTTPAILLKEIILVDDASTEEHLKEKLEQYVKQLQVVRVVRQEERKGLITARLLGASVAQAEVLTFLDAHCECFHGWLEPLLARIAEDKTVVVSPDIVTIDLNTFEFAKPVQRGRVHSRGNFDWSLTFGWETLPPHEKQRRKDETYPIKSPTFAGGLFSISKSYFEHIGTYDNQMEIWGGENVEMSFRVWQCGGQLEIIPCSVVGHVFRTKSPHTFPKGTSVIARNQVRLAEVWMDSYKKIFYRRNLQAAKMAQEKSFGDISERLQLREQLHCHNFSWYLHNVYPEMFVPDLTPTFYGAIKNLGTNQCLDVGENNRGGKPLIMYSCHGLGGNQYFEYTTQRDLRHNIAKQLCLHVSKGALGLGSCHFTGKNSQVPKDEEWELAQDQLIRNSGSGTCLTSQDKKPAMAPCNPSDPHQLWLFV
In short: as §1

human GalNAc-T3 = molecular target: T2, human GalNAc-T3 (Homo sapiens, UniProt Q14435); details: naked peptides as acceptor substrates
T2 sequence (Q14435 92-633): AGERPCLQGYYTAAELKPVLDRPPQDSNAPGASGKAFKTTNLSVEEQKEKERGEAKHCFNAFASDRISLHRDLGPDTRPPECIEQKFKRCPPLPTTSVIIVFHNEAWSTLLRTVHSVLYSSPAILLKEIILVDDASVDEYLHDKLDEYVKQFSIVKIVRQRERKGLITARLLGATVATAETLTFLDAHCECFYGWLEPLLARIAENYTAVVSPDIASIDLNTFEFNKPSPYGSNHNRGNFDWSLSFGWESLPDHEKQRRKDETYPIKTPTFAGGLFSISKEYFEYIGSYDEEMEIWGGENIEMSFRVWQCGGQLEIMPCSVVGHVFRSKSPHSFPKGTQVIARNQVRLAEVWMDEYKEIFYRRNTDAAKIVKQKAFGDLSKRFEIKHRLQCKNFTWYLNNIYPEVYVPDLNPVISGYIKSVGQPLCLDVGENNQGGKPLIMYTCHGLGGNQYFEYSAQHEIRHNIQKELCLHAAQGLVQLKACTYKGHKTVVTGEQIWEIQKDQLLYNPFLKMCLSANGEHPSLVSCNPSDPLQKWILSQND
In short: as §1

FGF23b: shorter FGF23 model peptide substrate (A171–T178)
activity of GalNAc-T12 against the peptide (human GalNAc-T12): very low
activity of GalNAc-T4 against the peptide (human GalNAc-T4): very low

FGF23c: FGF23 model glycopeptide substrate (T*171–T178, T* = Thr-O-GalNAc) (T(αGalNAc)PIPRRHT-NH2; UniProt Q9GZV9 171-178, looked up, fragment)
Km of GalNAc-T6 compared to GalNAc-T3 (human GalNAc-T6): slightly better Km
Kcat of GalNAc-T6 relative to that of GalNAc-T3 (human GalNAc-T6; Supplementary Fig. 16b): ~ 3.5 fold

GAYAVTPGPAG [OP1]
activity among the OP1 to OP10 peptide series (human GalNAc-T3): the most active of the series
